{"source": "PubChem BioAssay AID1040", "about": "(The Scripps Research Institute Molecular Screening Center, 2008)", "note": "About 2,000 (1%) of roughly 200,000 compounds were called active. This is one part of a sample in which actives are shown more often than they occur. A number with no mark means an inactive call.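 Rule for the calls: active = inhibition above the campaign mean inhibition of all tested compounds plus 3 SD (cut at about 20% in these data); inactive = the rest.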", "data": [{"biological_target": "Neuropeptide Y receptor type 1 (Homo sapiens) (UniProt P25929)", "sequence (P25929 whole entry, looked up)": "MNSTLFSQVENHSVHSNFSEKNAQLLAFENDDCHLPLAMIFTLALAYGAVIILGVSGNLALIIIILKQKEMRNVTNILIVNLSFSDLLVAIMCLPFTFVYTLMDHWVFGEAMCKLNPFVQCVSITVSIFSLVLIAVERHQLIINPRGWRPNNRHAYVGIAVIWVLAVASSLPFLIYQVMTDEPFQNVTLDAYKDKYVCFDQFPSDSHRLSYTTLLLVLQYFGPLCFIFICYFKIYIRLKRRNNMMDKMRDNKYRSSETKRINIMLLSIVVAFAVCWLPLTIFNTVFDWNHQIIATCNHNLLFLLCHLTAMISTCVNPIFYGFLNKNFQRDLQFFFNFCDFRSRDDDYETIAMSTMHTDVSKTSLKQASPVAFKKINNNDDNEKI", "assay": "blockers of human neuropeptide Y Y1 receptor – cell-based, primary screen (AID 1040);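 note: 0% = DMSO wells given NPY plus isoproterenol and 100% = isoproterenol alone without NPY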", "conditions": "HEK293-CNG Y1 cells, membrane potential fluorescence; at 3.6 µM; stronger effect = higher value; NPY at EC95, then isoproterenol", "procedure,_shortened": "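Material: HEK293 Y1/CNG channel cell line; also added: NPY (25 nM), isoproterenol (1 µM), Ro 20-1724 (25 µM); doses: one concentration, 3.6 µM, in 0.4% DMSO; schedule: compound incubation 1 h at room temperature, readout 45 min post-stimulation; technique: membrane potential fluorescence; measure: fluorescence ratio normalized to % inhibition between controls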", "values": [{"molecule": "COc1ccc(Sc2nc(-c3ccccc3)ncc2OC)cc1", "inhibition": "3.64%"}, {"molecule": "O=[N+]([O-])c1ccc(N2CCN(S(=O)(=O)c3ccccc3)CC2)cc1N1CCc2ccccc2C1", "inhibition": "4.34%"}, {"molecule": "CN1CCN(C(=O)/C(=C\\c2cccs2)NC(=O)c2cccs2)CC1", "inhibition": "-0.85%"}, {"molecule": "O=C(Nc1ccncc1)c1cc2ccccc2o1", "inhibition": "-5.2%"}, {"molecule": "Cc1ccc(-n2nc3cc(Cl)c(NC(=O)c4ccco4)cc3n2)cc1", "inhibition": "-10%"}, {"molecule": "CC(=O)c1cccc(CN2CCC(CO)(Cc3ccccc3)CC2)c1", "inhibition": "2.21%"}, {"molecule": "COc1ccc(C)cc1-n1nnnc1SCc1nc2ccccc2c(=O)[nH]1", "inhibition": "-0.32%"}, {"molecule": "O=C(c1ccccc1)c1ccc(OCC(O)CN2CCCC2)cc1", "note": "(configuration not stated)", "inhibition": "20.8% (active)"}, {"molecule": "COc1ccc(CCNC2=C(Cl)C(=O)N(Cc3ccccc3)C2=O)cc1OC", "inhibition": "-3.95%"}, {"molecule": "CCO[C@H]1OC(C(=O)O)=C[C@@H](C2CCCCC2)[C@@H]1CCCO", "inhibition": "-4.69%"}, {"molecule": "NC(=O)c1ccc(NC(=O)COC(=O)C(Cc2ccccc2)NC(=O)c2ccccc2)cc1", "note": "(configuration not stated)", "inhibition": "4.77%"}, {"molecule": "CC(C)CNC(=O)COC(=O)c1ccccc1OCC(=O)Nc1ccc(Br)cc1", "inhibition": "3.51%"}, {"molecule": "Cc1cc(N2CCN(C)CC2)nc2ccc(NC(=S)N3CCOCC3)cc12", "inhibition": "6.76%"}, {"molecule": "CCS(=O)(=O)Nc1ccc(C2=NN(C(C)=O)C(c3cccs3)C2)cc1", "note": "(configuration not stated)", "inhibition": "-0.01%"}, {"molecule": "O=C(CC(Cc1ccccc1)C(=O)O)NCCc1ccc2c(c1)OCO2", "note": "(configuration not stated)", "inhibition": "8.49%"}, {"molecule": "CCN(CC)S(=O)(=O)c1ccc(Cl)c(NC(=O)c2ccncc2)c1", "inhibition": "1.54%"}, {"molecule": "c1ccc2c(NC3C4CC5CC(C4)CC3C5)nc(N3CCOCC3)nc2c1", "note": "(configuration not stated)", "inhibition": "31.8% (active)"}, {"molecule": "Cc1ccc(-c2nnc(SCC(=O)N/N=C/c3cccs3)n2-c2ccc(C)cc2)cc1", "inhibition": "0.85%"}, {"molecule": "CN(C)CCCCCN(C)Cc1cc2ccccc2o1", "inhibition": "22.6% (active)"}, {"molecule": "CC1CCc2c(sc3nc4n(c(=O)c23)CCS4)C1", "note": "(configuration not stated)", "inhibition": "-3.28%"}, {"molecule": "C/C(=N\\NC(=S)NCc1ccccc1)C1CCCCC1", "inhibition": "3.71%"}, {"molecule": "O=C(CSc1nc2ccc(Nc3nc(N4CCOCC4)nc(N4CCOCC4)n3)cc2s1)NCc1ccco1", "inhibition": "2.78%"}, {"molecule": "CCCOc1ccc(N/C=C/C(=O)C(C)(C)C)cc1", "inhibition": "-0.02%"}, {"molecule": "CC[C@H](C)[C@@H](C(=O)N1CCNCC1)n1cc([C@@H](N)Cc2ccc(O)cc2)nn1", "inhibition": "4.22%"}, {"molecule": "O=C(Nc1cccc(Cl)c1)c1cc([N+](=O)[O-])ccc1N1CCN(CCO)CC1", "inhibition": "0.17%"}, {"molecule": "COC(=O)COc1cccc2c(=O)n(CC(=O)NCCc3ccc(OC)c(OC)c3)ccc12", "inhibition": "-1.97%"}, {"molecule": "COC(=O)C1=C(Nc2ccc(C)cc2)C=C(C)C(C(=O)OC)C1c1ccc(F)cc1", "note": "(configuration not stated)", "inhibition": "32.6% (active)"}, {"molecule": "Cc1cccc(OCCC(=O)Nc2cc(S(=O)(=O)N3CCCCC3)ccc2N2CCOCC2)c1", "inhibition": "2.92%"}, {"molecule": "COC(=O)C(C(=O)Nc1cccc(Cl)c1C)C1CCCC1", "note": "(configuration not stated)", "inhibition": "5.62%"}, {"molecule": "COc1ccc(N2CCN(C(c3cc4ccc(C)cc4[nH]c3=O)c3nnnn3C3CCCC3)CC2)cc1", "note": "(configuration not stated)", "inhibition": "0.99%"}, {"molecule": "CC(Oc1ccc(Br)cc1Br)C(=O)NC1CCCC1", "note": "(configuration not stated)", "inhibition": "7.12%"}, {"molecule": "CCCCCCC(=O)Nc1nc(C)c(-c2csc(Nc3cccc(OC)c3)n2)s1", "inhibition": "28.2% (active)"}, {"molecule": "CCC(C)NC(=O)CN(C1CCCCC1)S(C)(=O)=O", "note": "(configuration not stated)", "inhibition": "0.13%"}, {"molecule": "COC(=O)c1ccc(COC(=O)c2c(C)nn(Cc3ccccc3Cl)c2Cl)o1", "inhibition": "22.2% (active)"}, {"molecule": "Cc1ccc2c(c1)C1CN(C)CCC1N2C(=S)Nc1ccc(Cl)cc1Cl", "note": "(configuration not stated)", "inhibition": "0.03%"}, {"molecule": "O=S(=O)(NCCSc1ccccn1)c1ccc(Cl)cc1", "inhibition": "7.92%"}, {"molecule": "CC(=O)Oc1c(C(=O)c2nnc(C)o2)c(=O)n(Cc2ccccc2)c2ccccc12", "inhibition": "1.05%"}, {"molecule": "COc1cc(OC)c(NC(=O)c2ccc(Br)o2)cc1Cl", "inhibition": "0%"}, {"molecule": "O=C(NCCCN1CCOCC1)c1ccccc1NS(=O)(=O)c1ccc(F)cc1", "inhibition": "5.43%"}, {"molecule": "CC1(C)C=C2[C@H]3CC[C@@H]4[C@@]5(C)CCC(=O)C(C)(C)[C@@H]5CC[C@@]4(C)[C@]3(C)CC[C@@]2(C(=O)O)CC1", "inhibition": "2.69%"}, {"molecule": "O=S(=O)(O)c1nc2ccccc2n1Cc1ccc(Cl)cc1", "inhibition": "21.2% (active)"}, {"molecule": "Cc1ccc(C(=O)N/C(=C/c2ccc(-c3cccc([N+](=O)[O-])c3)o2)C(=O)NCCCN(C)C)cc1", "inhibition": "27.8% (active)"}, {"molecule": "Cc1nc(-c2ccccc2)sc1C(=O)/C=C/N(C)C", "inhibition": "6.13%"}, {"molecule": "O=S(=O)(NCc1ccccc1)c1ccc(S(=O)(=O)N2CCCC2)cc1", "inhibition": "1%"}, {"molecule": "CCN1CCN(c2ccc([N+](=O)[O-])cc2C(=O)c2ccc(Cl)cc2)CC1", "inhibition": "36.6% (active)"}, {"molecule": "COc1ccc(C2Nc3ccccc3C(=O)N2c2ccc(Cl)cc2)cc1Cn1cc([N+](=O)[O-])cn1", "note": "(configuration not stated)", "inhibition": "3.97%"}, {"molecule": "CC(=O)c1cnc(SCC(=O)O)nc1C", "inhibition": "-4%"}, {"molecule": "CCCCNC(=O)c1onc(CSc2cccc(OC)c2)c1C(=O)O", "inhibition": "28.4% (active)"}, {"molecule": "O=C(Nc1ccc(F)cc1)N1CCCC(c2nc3c(nnn3Cc3ccccc3Cl)c(=O)[nH]2)C1", "note": "(configuration not stated)", "inhibition": "-6.56%"}, {"molecule": "O=c1c2ccccc2c(-c2ccccc2)nn1Cc1ccccc1", "inhibition": "0.35%"}, {"molecule": "O=C1c2cccnc2C(Nc2ccc(S(=O)(=O)N3CCCCCC3)cc2)N1Cc1ccccc1", "note": "(configuration not stated)", "inhibition": "30.7% (active)"}, {"molecule": "O=C(COC(=O)c1cnc(Cl)c(Cl)c1)NCc1ccco1", "inhibition": "1.45%"}, {"molecule": "N#Cc1cnn2cc(CCN3CCOCC3)c(-c3ccc(F)cc3)nc12", "inhibition": "-1.23%"}, {"molecule": "Cc1ccccc1-c1n[nH]c(=S)n1C", "inhibition": "1.64%"}, {"molecule": "O=C(NCCc1ccc(F)cc1)c1n[nH]c2ccccc12", "inhibition": "-0.22%"}, {"molecule": "Cc1ccc2cc(CN(c3ccc(C)c(C)c3)S(C)(=O)=O)c(=O)[nH]c2c1", "inhibition": "-0.43%"}, {"molecule": "O=C(Nc1ccccc1Cl)/C(Cl)=C(\\Cl)S(=O)c1ccccc1", "note": "(configuration not stated)", "inhibition": "27.5% (active)"}]}]}
